# LEDGF integ inh: blocks HIV-1 LEDGF/p75-dependent DNA integration; inhibition, % at 3.7 µM; actives 0.64% (n = 370,000); TR-FRET IN-LEDGF/p75 DNA integration, Eu/Cy5;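 active means inhibition above the screen-wide mean plus 3 SD, cut at about 13% in these data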;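 further: signal is the Cy5 over europium emission ratio at 671 and 618 nm; 0% = plate median of compound wells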
# ASAP1 inh: inhibitors of human ASAP1 ArfGAP activity | ASAP1-stimulated ARF1 GTP hydrolysis, GDP FP detection | inhibition, % at 16.5 µM | Q9ULH1 | actives 0.19% (n = 360,000); in the data active means inhibition above about 25%;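 further: 0% = vehicle with enzyme and substrate and 100% = no enzyme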
# Target sequence (Q9ULH1 325-724 limits assumed): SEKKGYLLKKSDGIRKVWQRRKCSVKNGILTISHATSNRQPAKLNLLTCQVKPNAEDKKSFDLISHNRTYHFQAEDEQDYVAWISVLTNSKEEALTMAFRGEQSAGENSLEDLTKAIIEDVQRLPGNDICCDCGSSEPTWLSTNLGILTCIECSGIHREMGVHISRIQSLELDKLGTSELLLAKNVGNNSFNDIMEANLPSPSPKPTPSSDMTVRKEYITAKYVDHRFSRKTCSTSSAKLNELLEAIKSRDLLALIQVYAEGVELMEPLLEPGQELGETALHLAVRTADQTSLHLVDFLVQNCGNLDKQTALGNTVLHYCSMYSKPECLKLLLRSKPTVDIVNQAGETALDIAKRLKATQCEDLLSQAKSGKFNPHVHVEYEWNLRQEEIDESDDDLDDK
# ARFGAP1 inhibitor: inhibitors of rat ARFGAP1 | Q62848 | Arfgap1-stimulated ARF1 GTP hydrolysis, GDP FP detection | inhibition, % at 16.5 µM | actives 0.26% (n = 360,000) | AID 651572;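 active means inhibition above a per-plate limit, mean inhibition of low control wells plus 3 SD, cut at about 25% in these data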;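 further: 0% = DMSO wells with enzyme and 100% = wells lacking Arfgap1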
# Target sequence (Q62848 1-136 limits assumed): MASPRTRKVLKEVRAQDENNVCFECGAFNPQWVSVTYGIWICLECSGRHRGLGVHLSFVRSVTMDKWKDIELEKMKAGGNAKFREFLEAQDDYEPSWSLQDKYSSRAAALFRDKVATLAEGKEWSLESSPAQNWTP
#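 Replicates: Single well per compound | Assay system: Truncated rat Arfgap1 GAP domain | Control set: No-Arfgap1 wells (100%) versus DMSO full-reaction wells (0%) | Times: Enzyme reaction 120 min at 25 °C after 20 min preincubation | Reagent: Human ARF1(Δ1-17)-GTP substrate | Measured by: Tracer-displacement fluorescence polarization with EDTA stop, 620/688 nm | Measure: Percent inhibition of Arfgap1-stimulated GTP hydrolysis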
# TDP2 inh: blocks human TDP2 phosphodiesterase activity; inhibition, % at 12.8 µM; recombinant TDP2, T5PNP hydrolysis, p-nitrophenol absorbance 415 nm; actives 0.34% (n = 370,000); O95551; AID 720702;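 active means inhibition above the mean of all tested compounds plus 3 SD, set per campaign, cut at about 25% in these data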;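 further: 0% = DMSO with enzyme and 100% = buffer with substrate but no TDP2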
#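 System – recombinant human TDP2 · Amount – 120 nM TDP2 per well · Buffer or medium – Mg2+-containing Tris-HCl buffer, pH 7.5 · Reagent – T5PNP substrate, 5 mM · Dosing – 12.8 µM single point, 1% DMSO · Incubation – 2 h at 37 °C · Measured by – epi absorbance · Read-out basis – percent inhibition · Benchmarks – high control without enzyme, low control DMSO plus TDP2 · Repeats – singlicate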
# CASP6 VEID inh: blocks human caspase-6 cleavage activity | P55212 | purified caspase-6, Z-VEID-R110 cleavage fluorescence | inhibition, % at 12.5 µM | actives 0.53% (n = 350,000);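 active means mean inhibition across replicates at least about 35%, with every replicate also reaching that limit, limit read from the data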;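 further: 0% = median of neutral control wells and 100% = no fluorescence left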
# * marks the source's active call; other numbers are inactive results; nt = no result given. Shown are actives, neighbours in structure and some others; about 1.3% of the full set was active somewhere.
SMILES,LEDGF integ inh,ASAP1 inh,ARFGAP1 inhibitor,TDP2 inh,CASP6 VEID inh
O=C(NCc1ccncc1)c1ccc(OCc2ccccc2)cc1,-2,8,6,-17,36*
Cc1c(CCC(=O)O)c(=O)oc2c(C)c(OCc3cc4c(cc3Cl)OCO4)ccc12,1,-3,12,5,43*
Cc1ccccc1OCC(O)Cn1c2ccccc2c2ccccc21 (stereo unspecified),2,-1,0,-2,0
COc1ccc(/C(C)=N/NC(=O)c2nnn(-c3nonc3N)c2-c2ccccc2)cc1,5,11,-11,-10,0
CCOC(=O)Cn1cnc2c(nnn2-c2ccc(OC)cc2)c1=O,-1,10,-5,8,nt
COc1cc(OC)cc(C2C(C#N)=C(N)Oc3n[nH]c(-c4cccnc4)c32)c1 (stereo unspecified),-2,-2,-9,7,1
O=C(NC1CCCCC1)C(C1CC1)n1c(=O)c(-c2ccco2)nc2ccccc21 (stereo unspecified),2,7,-5,4,12
COC(=O)C[C@@H]1CC[C@H](NC(=O)c2ccc3c(c2)OCO3)[C@@H](CO)O1,-1,1,11,13,43*
NS(=O)(=O)c1ccc(N=Nc2ccc(=O)[nH]c2O)cc1,11,-8,10,2,70*
O=C(O)C1Sc2[nH]c(=O)sc2C2c3ccc(O)cc3OC(=O)C12 (stereo unspecified),2,-7,15,6,58*
COCCN(C(=O)c1cc2c(s1)CCC2)c1c(N)n(CC(C)C)c(=O)[nH]c1=O,-2,0,0,6,52*
O=C(COC(=O)Cc1cccc(C(F)(F)F)c1)NCc1ccco1,11,1,10,-4,58*
O=C(O)c1ccc2[nH]c3c(c2c1)CCCC3,-2,7,-3,-8,29
Cc1ccc2oc(-c3cccc(N)c3)nc2c1,-6,-11,0,-4,0
CC(=O)OCC1=C(C(=O)O)N2C(=O)C(NC(=O)c3ccc(COc4c(C)cccc4Cl)o3)C2SC1 (stereo unspecified),-3,5,-5,-5,40*
COc1cc(-c2noc(C)c2/C=C/c2ccc(C(=O)O)cc2)cc(OC)c1OC,2,6,-5,6,35*
O=C(NCc1ccco1)C1Cc2ccccc2CN1C(=O)c1ccco1 (stereo unspecified),1,7,-7,8,6
O=C(O)c1cc(N2N=C(C(F)(F)F)/C(=C/C=C/c3ccco3)C2=O)ccc1Cl,82*,-18,-40,12,95*
CC1=NN(c2ccc(C)c(C)c2)C(=O)/C1=C\C=C\c1ccc([N+](=O)[O-])o1,12,2,2,-12,47*
COc1cccc(CNC(=O)C[C@@H]2CC[C@H]3[C@H](COc4ccc(NC(=O)c5cccs5)cc4C(=O)N3C)O2)c1,nt,nt,nt,nt,-1
CNC[C@H]1Oc2ccc(NS(C)(=O)=O)cc2C(=O)N([C@H](C)CO)C[C@H]1C,nt,nt,nt,nt,-2
O=c1c2c([N+](=O)[O-])cc([N+](=O)[O-])cc2sn1Cc1ccccc1,-4,-10,-8,9,1
COc1ccc(Cl)cc1Nc1nc(NCCO)nc(N2CCCCC2)n1,-1,11,4,-9,1
COC(=O)[C@]12CCCCC=C1N(Cc1ccccc1)C(=O)[C@H](CC(=O)NCC13CC4CC(CC(C4)C1)C3)C2,3,-3,-2,-3,54*
Nc1c(C(=O)NCc2ccco2)c2nc3ccccc3nc2n1CCc1ccccc1,-3,3,9,3,8
SMILES,LEDGF integ inh,ASAP1 inh,ARFGAP1 inhibitor,TDP2 inh,CASP6 VEID inh
CC(=O)c1ccc(NC(=O)[C@@H]2CCCN2C(=O)OC(C)(C)C)cc1,-1,-1,1,8,56*
CCn1ncc(Br)c1C(=O)N(C)C12CC3CC(CC(C3)C1)C2,0,13,0,-2,nt
O=C(NCc1ccc2c(c1)OCO2)c1cc(-c2cc(Cl)ccc2O)n[nH]1,1,-3,8,0,-3
CCCCOCCCNC(=O)C[C@@H]1C[C@@]2(C(=O)OCC)CCC=C2N(Cc2ccco2)C1=O,5,-4,-1,-1,49*
COc1ccc2cc3[n+](cc2c1O)CCc1cc2c(cc1-3)OCO2,27*,-2,6,24,27
O=Cc1ccc(N2CCN(S(=O)(=O)c3ccc4c(c3)CC(=O)N4)CC2)cc1,24*,-2,-7,0,-1
COc1ccc(S(=O)(=O)Nc2ccc3c(c2)C(=O)N([C@@H](C)CO)C[C@@H](C)[C@H](CN(C)C(=O)Nc2ccc4c(c2)OCO4)OCCCC[C@@H](C)O3)cc1,nt,nt,nt,nt,1
C#CCNC(=O)C[C@@H]1C[C@@]2(C(=O)OCC)CCC=C2N(Cc2ccc(Cl)cc2Cl)C1=O,3,14,1,2,76*
O=C(c1ccccn1)N1CC2(C1)[C@H](c1ccccc1)[C@@H](CO)N2Cc1ccc(Cl)cc1,nt,nt,nt,nt,1
O=C(C[C@H]1C=C[C@H](NC(=O)c2ccccc2)[C@H](CO)O1)NCCc1ccncc1,nt,nt,nt,nt,41*
CN1CCN(NC(=O)Nc2ccc(F)cc2)CC1,-8,12,11,-15,48*
Cc1nn(-c2ccccc2)c(Cl)c1C1C(C#N)=C(N)Oc2n[nH]c(C)c21 (stereo unspecified),0,-7,2,12,nt
COc1ccccc1N1CCN(C(=O)C(C)CS(=O)(=O)c2ccc3c(c2)NC(=O)CS3)CC1 (stereo unspecified),57*,2,1,-6,68*
CC(=O)NC[C@H]1[C@H](c2ccc(-c3cccc(F)c3)cc2)[C@@H](CO)N1C(C)=O,nt,nt,nt,nt,-2
O=C(Cc1ccccc1)N/N=C/c1cc(Br)c(Br)o1,0,27*,18,-2,nt
Cc1cc(/C=N/NC(=O)C(O)(c2ccccc2)c2ccccc2)c(C)n1-c1cccc(C(=O)O)c1,5,-1,-2,-10,43*
O=C(Nc1cccc2ccccc12)c1ccc([N+](=O)[O-])cc1,-4,-3,5,24,-1
COc1ccc(CC(=O)Oc2ccc(C)cc2Br)cc1OC,14*,2,8,-12,0
CC1CCc2[nH]c3ccc(C(=O)O)cc3c2C1 (stereo unspecified),-1,-3,10,-16,48*
O=C(N/N=C/c1ccco1)c1cnccn1,4,-5,4,0,4
COc1cccc(S(=O)(=O)Nc2ccc3c(c2)[C@@H]2C[C@@H](CC(=O)NC4CCCCC4)O[C@@H](CO)[C@@H]2O3)c1,nt,nt,nt,nt,-5
C=CC#CC[N+]1(CC#Cc2ccccc2)CCOCC1,-5,87*,97*,-4,-29
Cc1cc(C(=O)COC(=O)CC(NC(N)=O)c2ccc(Cl)cc2)c(C)n1C (stereo unspecified),12,4,8,8,11
CC(C)(C)c1ccc(C(=O)N/C(=C\c2ccco2)C(=O)O)cc1,11,-6,-7,3,15
COc1cc2c3c(c1OC)C1(C=CC(=NO)C=C1)CC3N(C(C)=O)CC2 (stereo unspecified),-2,-3,-2,-1,nt
CCc1nn(CC(=O)NC2CCN(Cc3ccccc3)CC2)c(=O)c2cc3cc(F)ccc3n12,2,4,-8,19,1

# Bioassay records deposited in PubChem BioAssay by several laboratories.
